# Reference: ChEMBL document CHEMBL3421533, “The Discovery of Orally Bioavailable Tyrosine Threonine Kinase (TTK) Inhibitors: 3-(4-(heterocyclyl)phenyl)-1H-indazole-5-carboxamides as Anticancer Agents” (J Med Chem, 2015)
# Legend:
# [1] = Clearance in Sprague-Dawley rat at 1 mg/kg, iv by LC-MS/MS analysis; type: ADME, organism-based; design: dose 1 mg/kg, route intravenous; conditions: in vivo
# [2] = Cytotoxicity against human TOV21G cells after 5 days by sulforhodamine B assay; type: functional; conditions: 120 h
# How it was run: (§1)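 Cancer lines were seeded at 800–6000 cells per well according to growth rate, 24 h before compound overlay. After culture, cells were fixed in situ and stained with sulforhodamine B. GI50 values were derived by curve fitting.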
# [3] = Cytotoxicity against human SKBR3 cells after 5 days by sulforhodamine B assay; type: functional; conditions: SK-BR-3, 120 h; how it was run: as §1
# [4] = Antitumor activity against human HCT116 cells xenografted in athymic CD1 nude mouse assessed as tumor growth inhibition at 23 mg/kg, po qd administered for 21 days measured 3 times per week during compound dosing relative to vehicle-treated control; type: functional; conditions: HCT-116, 504 h, read-out: TGI
# How it was run: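 HCT116 cells (5 million) were injected subcutaneously into the right flank of 6–8 week old female athymic CD-1 nude mice. At a mean tumor volume of 80–120 mm³, mice were randomized (n = 8). Dosing was oral, daily for 21 days, in 10% NMP/40% PEG400/50% DI water, at the MTD and ~2/3 MTD. Tumors were measured three times weekly, volume x²y/2, and TGI was taken against vehicle.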
# [5] = target: T1, Aurora kinase B/Inner centromere protein (Homo sapiens, UniProt Q96GD4); test: Inhibition of AURKB/INCENP (unknown origin) preincubated for 15 mins prior to ATP addition by FRET-based homogenous assay; type: protein-complex assay
# How it was run: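 The enzyme was AURKB/INCENP in a FRET-based homogeneous assay run to kit specifications, with ATP at 128 μM. […] Each IC50 came from a single determination, reported with its standard fitting error.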
# COLO 205 = test: Cytotoxicity against human COLO205 cells after 5 days by sulforhodamine B assay; type: functional; conditions: COLO 205, 120 h; how it was run: as §1
# [6] = AUCinfinity in Sprague-Dawley rat at 1 mg/kg, iv by LC-MS/MS analysis; type: ADME, organism-based; design: time infinity, dose 1 mg/kg, route intravenous; conditions: plasma
# BT-474 = test: Cytotoxicity against human BT474 cells after 5 days by sulforhodamine B assay; type: functional; conditions: BT-474, 120 h; how it was run: as §1
# Aurora kinase A = target: T2, Aurora kinase A (Homo sapiens, UniProt O14965); test: Inhibition of AURKA (unknown origin) transfected in human HCT116 cells after 4 hrs by near infrared imager analysis; type: cell-based, HCT-116
# T2 sequence (O14965 whole entry): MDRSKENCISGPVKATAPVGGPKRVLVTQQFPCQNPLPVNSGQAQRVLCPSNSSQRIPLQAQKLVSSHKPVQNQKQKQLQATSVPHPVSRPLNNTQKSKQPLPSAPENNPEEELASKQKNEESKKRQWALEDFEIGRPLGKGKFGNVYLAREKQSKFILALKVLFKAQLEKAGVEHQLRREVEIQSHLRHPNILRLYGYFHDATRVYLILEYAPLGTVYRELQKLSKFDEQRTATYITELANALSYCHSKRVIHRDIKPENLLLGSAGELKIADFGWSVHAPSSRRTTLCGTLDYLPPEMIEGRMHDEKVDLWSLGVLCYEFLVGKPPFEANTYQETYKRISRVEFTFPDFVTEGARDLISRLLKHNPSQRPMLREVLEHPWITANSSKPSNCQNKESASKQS
# How it was run: (§2)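 HCT116 cells transfected with wild-type TTK were arrested with nocodazole (200 ng/mL, 17 h). They were pretreated with MG132 (15 μM, 30 min), then exposed to compound or DMSO for 4 h. Blots were probed for phospho-TTK (Thr12/Ser15), phospho-Aurora A (Thr288)/B (Thr232), TTK and GAPDH. Bands were quantified by near-infrared imaging, and EC50 was fitted.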
# MDA-MB-231 = test: Cytotoxicity against human MDA-MB-231 cells after 5 days by sulforhodamine B assay; type: functional; conditions: MDA-MB-231, 120 h; how it was run: as §1
# [7] = target: T3, Dual specificity protein kinase TTK (Homo sapiens, UniProt P33981); test: Inhibition of amino terminal GST-fused full length human TTK using His6-SUMO-TTK-N as substrate preincubated for 15 mins prior to ATP addition by indirect ELISA detection system
# T3 sequence (P33981 whole entry): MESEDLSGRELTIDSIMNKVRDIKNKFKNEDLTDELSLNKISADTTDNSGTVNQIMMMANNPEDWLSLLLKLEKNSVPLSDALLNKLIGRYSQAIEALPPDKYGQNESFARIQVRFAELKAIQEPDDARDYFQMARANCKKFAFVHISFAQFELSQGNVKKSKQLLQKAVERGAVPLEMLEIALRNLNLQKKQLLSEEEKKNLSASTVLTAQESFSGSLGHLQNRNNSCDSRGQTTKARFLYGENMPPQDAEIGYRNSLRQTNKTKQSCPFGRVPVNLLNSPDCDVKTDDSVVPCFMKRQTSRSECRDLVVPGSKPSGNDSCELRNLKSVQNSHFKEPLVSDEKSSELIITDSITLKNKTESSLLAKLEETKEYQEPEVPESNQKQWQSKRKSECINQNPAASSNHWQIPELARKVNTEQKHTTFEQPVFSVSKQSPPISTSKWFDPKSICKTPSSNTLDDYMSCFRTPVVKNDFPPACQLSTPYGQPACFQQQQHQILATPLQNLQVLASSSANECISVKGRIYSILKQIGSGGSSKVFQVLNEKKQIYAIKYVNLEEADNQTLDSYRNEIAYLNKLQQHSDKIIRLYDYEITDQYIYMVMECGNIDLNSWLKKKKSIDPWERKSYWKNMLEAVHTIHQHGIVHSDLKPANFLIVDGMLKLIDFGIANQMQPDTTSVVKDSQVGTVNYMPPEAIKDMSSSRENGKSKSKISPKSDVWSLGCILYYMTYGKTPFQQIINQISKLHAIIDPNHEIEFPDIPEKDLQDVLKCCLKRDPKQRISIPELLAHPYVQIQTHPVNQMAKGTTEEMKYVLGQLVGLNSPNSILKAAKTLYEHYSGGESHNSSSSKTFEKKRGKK
# HCT-116 = test: Induction of chromosome segregation defect in human HCT116 cells assessed as anaphase and telophase cells with lagging chromosomes at 500 nM incubated for 6 hrs post double thymidine block by DAPI staining-based immunofluorescence microscopic analysis (reference value: 19 +/- 2%); type: functional
# SK-MEL-5 = test: Cytotoxicity against human SK-MEL-5 cells after 5 days by sulforhodamine B assay; type: functional; conditions: SK-MEL-5, 120 h; how it was run: as §1
# [8] = Cytotoxicity against human OV90 cells after 5 days by sulforhodamine B assay; type: functional; conditions: OV-90, 120 h; how it was run: as §1
# A549 = test: Cytotoxicity against human A549 cells after 5 days by sulforhodamine B assay; type: functional; conditions: A549, 120 h; how it was run: as §1
# T47D = test: Cytotoxicity against human T47D cells after 5 days by sulforhodamine B assay; type: functional; conditions: 120 h; how it was run: as §1
# [9] = target: T1, Aurora kinase B/Inner centromere protein; test: Inhibition of AURKB/INCENP (unknown origin) transfected in human HCT116 cells after 4 hrs by near infrared imager analysis; type: cell-based, HCT-116; how it was run: as §2
# HT-29 = test: Cytotoxicity against human HT-29 cells after 5 days by sulforhodamine B assay; type: functional; conditions: HT-29, 120 h; how it was run: as §1
# SW-620 = test: Cytotoxicity against human SW620 cells after 5 days by sulforhodamine B assay; type: functional; conditions: SW-620, 120 h; how it was run: as §1
# MCF7 = test: Cytotoxicity against human MCF7 cells after 5 days by sulforhodamine B assay; type: functional; conditions: MCF7, 120 h; how it was run: as §1
# T1 sequence (Q96GD4 whole entry): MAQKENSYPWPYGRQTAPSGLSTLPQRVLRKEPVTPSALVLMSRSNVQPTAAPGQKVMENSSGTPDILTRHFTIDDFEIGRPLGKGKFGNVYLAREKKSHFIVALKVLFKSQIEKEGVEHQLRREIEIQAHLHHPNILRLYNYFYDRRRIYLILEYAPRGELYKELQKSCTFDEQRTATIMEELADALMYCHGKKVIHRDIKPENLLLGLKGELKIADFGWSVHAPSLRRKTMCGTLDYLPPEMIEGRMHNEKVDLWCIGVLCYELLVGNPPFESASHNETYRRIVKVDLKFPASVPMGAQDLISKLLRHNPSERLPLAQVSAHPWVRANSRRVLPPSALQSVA
# T1 sequence (Q9NQS7 whole entry, further chain): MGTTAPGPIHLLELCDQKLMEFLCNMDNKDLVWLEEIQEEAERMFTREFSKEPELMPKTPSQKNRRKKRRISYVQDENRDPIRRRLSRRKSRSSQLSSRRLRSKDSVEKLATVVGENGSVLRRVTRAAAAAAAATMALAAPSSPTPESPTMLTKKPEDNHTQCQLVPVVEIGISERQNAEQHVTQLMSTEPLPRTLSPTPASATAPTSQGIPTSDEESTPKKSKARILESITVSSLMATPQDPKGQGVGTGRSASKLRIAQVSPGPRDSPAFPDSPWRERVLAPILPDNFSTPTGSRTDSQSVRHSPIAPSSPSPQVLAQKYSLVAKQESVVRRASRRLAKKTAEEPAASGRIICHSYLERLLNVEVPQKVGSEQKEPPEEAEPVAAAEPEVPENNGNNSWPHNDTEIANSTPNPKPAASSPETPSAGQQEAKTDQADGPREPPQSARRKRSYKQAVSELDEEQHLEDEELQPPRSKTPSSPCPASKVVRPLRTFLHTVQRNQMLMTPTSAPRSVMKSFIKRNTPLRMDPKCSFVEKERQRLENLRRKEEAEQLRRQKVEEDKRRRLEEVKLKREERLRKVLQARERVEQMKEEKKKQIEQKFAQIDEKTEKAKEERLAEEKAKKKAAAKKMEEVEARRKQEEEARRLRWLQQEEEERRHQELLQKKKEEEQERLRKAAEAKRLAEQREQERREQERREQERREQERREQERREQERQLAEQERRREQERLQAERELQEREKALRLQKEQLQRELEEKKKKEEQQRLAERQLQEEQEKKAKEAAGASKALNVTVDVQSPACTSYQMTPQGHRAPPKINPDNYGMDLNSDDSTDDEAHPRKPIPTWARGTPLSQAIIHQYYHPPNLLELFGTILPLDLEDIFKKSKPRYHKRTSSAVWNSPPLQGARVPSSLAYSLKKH
structure (smiles),measurement,setting,value
O=C(N[C@@H](c1ccccn1)C1CC1)c1ccc2[nH]nc(-c3ccc(N4[C@H]5CC[C@H]4CC(O)C5)cc3)c2c1 (stereo in doubt; 75),clearance,[1],66 mL/min/kg
same,GI50,[2],16 nM
same,GI50,[3],8 nM
same,inhibition in vivo at 23 mg/kg,[4],55%
same,IC50,[5],1300 nM
same,GI50,COLO 205,60 nM
same,AUC(0-inf),[6],250 ng·h/mL
same,GI50,BT-474,15 nM
same,EC50,Aurora kinase A,> 6000 nM
same,GI50,MDA-MB-231,70 nM
same,IC50,[7],3.1 nM
same,Activity,HCT-116,94%
same,GI50,SK-MEL-5,20 nM
same,GI50,[8],30 nM
same,GI50,A549,24 nM
same,GI50,T47D,20 nM
same,EC50,[9],> 6000 nM
same,GI50,HT-29,18 nM
same,GI50,SW-620,30 nM
same,GI50,MCF7,15 nM
